Data as given in ChEMBL document CHEMBL1137085, “Recognition of privileged structures by G-protein coupled receptors” (J Med Chem, 2004).
Blank lines part the entries; values can stand above or below the molecule they belong to.

Key:
[1] = target: T1, Type-1 angiotensin II receptor (Homo sapiens, UniProt P30556); test: Inhibition against human angiotensin II receptor, type 1 (AG2-R)
T1 sequence (P30556 whole entry): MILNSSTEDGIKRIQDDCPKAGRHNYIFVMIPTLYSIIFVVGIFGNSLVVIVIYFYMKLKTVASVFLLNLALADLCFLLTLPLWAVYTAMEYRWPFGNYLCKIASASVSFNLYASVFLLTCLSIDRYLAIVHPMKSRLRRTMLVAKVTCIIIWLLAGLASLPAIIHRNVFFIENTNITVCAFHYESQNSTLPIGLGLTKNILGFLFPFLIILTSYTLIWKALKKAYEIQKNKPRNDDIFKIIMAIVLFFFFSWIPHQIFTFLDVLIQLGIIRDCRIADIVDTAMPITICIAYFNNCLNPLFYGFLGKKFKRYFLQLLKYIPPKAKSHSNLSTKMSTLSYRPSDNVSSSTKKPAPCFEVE
How it was run: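 Competition binding assay with saralasin as tracer, run externally by a contract lab following a published method. IC50 values were derived from tracer displacement.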

[2] = target: Growth hormone secretagogue receptor type 1 (Sus scrofa, UniProt Q95254); test: Inhibition against pig growth hormone secretagogue (GHS) receptor
Growth hormone secretagogue receptor type 1 (Sus scrofa, UniProt Q95254), sequence (Q95254 whole entry): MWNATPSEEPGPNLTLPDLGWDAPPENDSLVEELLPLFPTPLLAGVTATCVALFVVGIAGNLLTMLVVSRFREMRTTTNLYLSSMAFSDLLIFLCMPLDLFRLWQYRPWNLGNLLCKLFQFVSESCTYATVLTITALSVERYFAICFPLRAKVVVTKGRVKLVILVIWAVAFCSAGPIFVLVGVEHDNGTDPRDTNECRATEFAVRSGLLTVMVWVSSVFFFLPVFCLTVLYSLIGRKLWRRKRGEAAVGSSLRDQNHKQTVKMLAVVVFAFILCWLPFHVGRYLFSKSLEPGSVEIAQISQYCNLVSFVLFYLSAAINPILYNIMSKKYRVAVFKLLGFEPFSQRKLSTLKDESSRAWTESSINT

[3] = target: T2, Growth hormone secretagogue receptor type 1 (Homo sapiens, UniProt Q92847); test: Inhibition against human growth hormone secretagogue (GHS) receptor
T2 sequence (Q92847 whole entry): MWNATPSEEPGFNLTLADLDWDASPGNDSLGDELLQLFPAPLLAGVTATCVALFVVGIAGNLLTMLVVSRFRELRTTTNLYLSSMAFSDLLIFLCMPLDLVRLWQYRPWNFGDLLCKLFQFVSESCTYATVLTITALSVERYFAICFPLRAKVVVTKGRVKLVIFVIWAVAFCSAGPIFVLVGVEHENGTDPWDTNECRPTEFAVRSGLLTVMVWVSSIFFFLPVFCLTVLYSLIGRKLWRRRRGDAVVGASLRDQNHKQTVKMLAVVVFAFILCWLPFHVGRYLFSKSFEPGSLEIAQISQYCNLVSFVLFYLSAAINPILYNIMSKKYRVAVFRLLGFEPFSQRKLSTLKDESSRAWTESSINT
How it was run: (§1)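 Competition binding assay with ghrelin as tracer, run as previously described. IC50 values were derived from tracer displacement.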

Melanocortin receptor 4 [4] = target: T3, Melanocortin receptor 4 (Homo sapiens, UniProt P32245); test: Inhibition against human melanocortin-4 (MC4) receptor; No binding detected
T3 sequence (P32245 whole entry): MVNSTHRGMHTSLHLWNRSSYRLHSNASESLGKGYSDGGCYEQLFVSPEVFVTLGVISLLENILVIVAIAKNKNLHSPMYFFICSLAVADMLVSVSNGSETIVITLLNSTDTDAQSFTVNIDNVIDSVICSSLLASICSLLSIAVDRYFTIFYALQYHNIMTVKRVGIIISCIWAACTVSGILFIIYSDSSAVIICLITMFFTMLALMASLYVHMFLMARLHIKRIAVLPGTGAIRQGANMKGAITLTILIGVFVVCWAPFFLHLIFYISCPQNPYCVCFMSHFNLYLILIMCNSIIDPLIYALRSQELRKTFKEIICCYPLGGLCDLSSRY
How it was run: (§2)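 BHK570 cells stably transfected with MC4 cDNA, with clones selected in G418/MTX medium. Membranes were homogenised in 20 mM Hepes pH 7.1, 5 mM MgCl2 and bacitracin. 10 μg membranes were incubated with 80 pM 125-labelled NDP-α-MSH and varying test concentrations in 25 mM HEPES pH 7.0 buffer (CaCl2, MgSO4, EGTA, tween 20, 0.1% HSA) for 2 h at 25 °C. Samples were filtered and washed with ice-cold saline, then counted; IC50 was determined.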

Melanocortin receptor 4 [5] = target: T3, Melanocortin receptor 4; test: Inhibition against human melanocortin-4 (MC4) receptor; how it was run: as §2
[6] = target: T2, Growth hormone secretagogue receptor type 1; test: Inhibition against human growth hormone secretagogue (GHS) receptor; No binding detected; how it was run: as §1
[7] = target: 5-hydroxytryptamine receptor 6 (Homo sapiens, UniProt P50406); test: Inhibition against human 5-hydroxytryptamine 6 receptor
5-hydroxytryptamine receptor 6, sequence (P50406 whole entry): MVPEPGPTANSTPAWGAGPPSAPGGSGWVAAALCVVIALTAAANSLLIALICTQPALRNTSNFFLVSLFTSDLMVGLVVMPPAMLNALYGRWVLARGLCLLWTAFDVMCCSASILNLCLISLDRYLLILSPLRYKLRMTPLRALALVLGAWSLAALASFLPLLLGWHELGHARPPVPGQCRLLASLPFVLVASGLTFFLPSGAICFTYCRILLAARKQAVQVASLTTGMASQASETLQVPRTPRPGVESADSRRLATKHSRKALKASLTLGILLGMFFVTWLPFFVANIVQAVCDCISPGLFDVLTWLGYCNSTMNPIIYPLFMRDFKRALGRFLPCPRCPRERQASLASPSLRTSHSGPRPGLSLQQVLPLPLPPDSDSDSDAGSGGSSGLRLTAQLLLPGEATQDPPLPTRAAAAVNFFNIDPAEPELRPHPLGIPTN

Compound: CC(C)(N)CC(=O)N[C@@H]1CCc2ccccc2N(Cc2ccc(-c3ccccc3-c3nnn[nH]3)cc2)C1=O
IC50 [1]: 3.6 µM | IC50 [2]: 0.063 µM | IC50 [3]: 2.8 µM

Compound: CC(C)(N)C(=O)N[C@H](COCc1ccccc1)C(=O)N1CCC2(CC1)CN(S(C)(=O)=O)c1ccccc12 [IBUTAMOREN]
IC50 (Melanocortin receptor 4 [4]): Not Active

Compound: CCCCc1nc(Cl)c(CO)n1Cc1ccc(-c2ccccc2-c2nnn[nH]2)cc1 [LOSARTAN]
IC50 [6]: Not Active

Compound: CS(=O)(=O)N1CC2(CCN(C(=O)[C@@H](Cc3ccc(Cl)cc3)NC(=O)C3Cc4ccccc4CN3)CC2)c2ccccc21 (some centres undefined)
IC50 [3]: 0.19 µM | IC50 (Melanocortin receptor 4 [5]): 0.1 µM

Other lines, results leading:

IC50 (Melanocortin receptor 4 [5]): 0.612 µM
Compound: Cc1ccc2[nH]c(-c3ccc(Br)cc3)c(CCCCCNC3CCCCC3)c2c1

IC50 [7]: 0.0007 µM
Compound: CN(C)CCCc1c(-c2cccc(Br)c2)[nH]c2ccccc12
